Assay results published in ChEMBL document CHEMBL6083209, “Pyridazinone-based derivatives as anticancer agents endowed with anti-microbial activity: molecular design, synthesis, and biological investigation” (RSC Med Chem, 2024).
Values after ≈ are worked out from the molar mass of the structure shown. Active and inactive are the calls of the source. The calls are words filed in the database; no cut-off is given here.

Tests used:
Staphylococcus aureus [1] = assay: Antimicrobial activity against Staphylococcus aureus ATCC 29213; type: functional
HOP-62 = assay: Antiproliferative activity against human HOP-62 cells assessed as growth inhibition at 10 uM incubated for 48 hrs by SRB method; type: functional; conditions: read-out: GI
Procedure, shortened: (§1)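 NCI-60 one-dose screen at 10 μM. Cells were grown in RPMI 1640 with 5% FBS and 2 mM L-glutamine and plated at 5000–40 000 cells/well for 24 h. Drug exposure was 48 h at 37 °C, 5% CO2. Cells were fixed with TCA, stained with 0.4% SRB and read at 515 nm. Growth is expressed as percent of untreated control and time-zero plates.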

U-251 [2] = assay: Antiproliferative activity against human U-251 cells assessed as growth inhibition at 10 uM incubated for 48 hrs by SRB method; type: functional; conditions: read-out: GI; procedure, shortened: as §1
SK-MEL-2 = assay: Antiproliferative activity against human SK-MEL-2 cells assessed as growth inhibition at 10 uM incubated for 48 hrs by SRB method; type: functional; conditions: read-out: GI; procedure, shortened: as §1
UACC-62 [3] = assay: Antiproliferative activity against human UACC-62 cells assessed as growth inhibition at 10 uM incubated for 48 hrs by SRB method; type: functional; conditions: read-out: GI
Procedure, shortened: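 NCI-60 one-dose screen at 10 μM. Cells grown in RPMI 1640 with 5% FBS and 2 mM L-glutamine, plated at 5000–40 000 cells/well and preincubated 24 h at 37 °C, 5% CO2. Drug exposure 48 h. Fixed with TCA and stained with 0.4% SRB, absorbance read at 515 nm. Percent growth calculated against untreated control and time-zero plates.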

SF-295 [4] = assay: Antiproliferative activity against human SF-295 cells assessed as growth inhibition at 10 uM incubated for 48 hrs by SRB method; type: functional; conditions: read-out: GI; procedure, shortened: as §1
SNB-19 = assay: Antiproliferative activity against human SNB-19 cells assessed as growth inhibition at 10 uM incubated for 48 hrs by SRB method; type: functional; conditions: read-out: GI; procedure, shortened: as §1
RXF 393 = assay: Antiproliferative activity against human RXF 393 cells assessed as growth inhibition incubated for 48 hrs by SRB method; type: functional
Procedure, shortened: (§2)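 NCI-60 five-dose screen at 0.01, 0.1, 1, 10 and 100 μM, triplicate wells per dose. Cells were in RPMI 1640 with 5% FBS and 2 mM L-glutamine, pre-grown 24 h and then treated for 48 h at 37 °C. Read-out was TCA fixation and SRB absorbance at 515 nm.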

SF-268 = assay: Antiproliferative activity against human SF-268 cells assessed as growth inhibition incubated for 48 hrs by SRB method; type: functional; procedure, shortened: as §2
UACC-257 = assay: Antiproliferative activity against human UACC-257 cells assessed as growth inhibition incubated for 48 hrs by SRB method; type: functional; procedure, shortened: as §2
OVCAR-8 = assay: Antiproliferative activity against human OVCAR-8 cells assessed as growth inhibition incubated for 48 hrs by SRB method; type: functional; procedure, shortened: as §2
SNB-75 = assay: Antiproliferative activity against human SNB-75 cells assessed as growth inhibition incubated for 48 hrs by SRB method; type: functional; procedure, shortened: as §2
A549 [5] = assay: Downregulation of Bcl-2 gene expression in human A549 cells by qRT-PCR analysis; type: functional, cell-based
Procedure, shortened: (§3)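 A549/ATCC cells treated, total RNA DNase-treated and checked by 260/280 ratio (1.8–2.1). Reverse transcription with oligo-dT and MuLV RT: 25 °C 10 min, 42 °C 1 h, 99 °C 5 min. qPCR of 40 cycles (95 °C 15 s, 55 °C 30 s, 72 °C 30 s) followed by melt curve. Relative expression by the 2−ΔΔCT method, mean ± SEM.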

[6] = Upregulation of p53 gene expression in human A549 cells assessed as fold increase by qRT-PCR analysis; type: functional; procedure, shortened: as §3
[7] = Upregulation of Bax gene expression in human A549 cells assessed as fold increase by qRT-PCR analysis; type: functional; procedure, shortened: as §3
A549 [8] = assay: Induction of cell cycle arrest in human A549 cells assessed as increase in cells at G0-G1 phase at GI50 concentration by flow cytometry analysis (reference value: 85.41%); type: functional
A549 [9] = assay: Induction of cell cycle arrest in human A549 cells assessed as increase in cells at G0-G1 phase at GI50 concentration by flow cytometry analysis (reference value: 85.46%); type: functional
A549 [10] = assay: Induction of cell cycle arrest in human A549 cells assessed as increase in cells at G0-G1 phase at GI50 concentration by flow cytometry analysis (reference value: 85.84%); type: functional
A549 [11] = assay: Induction of cell cycle arrest in human A549 cells assessed as decrease in cells at G2/M phase at GI50 concentration by flow cytometry analysis (reference value: 13.15 to 13.37%); type: functional; parameters: scale not given: the % may be the effect or the level left
A549 [12] = assay: Induction of cell cycle arrest in human A549 cells assessed as decrease in cells at S phase at GI50 concentration by flow cytometry analysis (reference value: 0.31 to 0.51%); type: functional; parameters: scale not given: the % may be the effect or the level left
UACC-62 [13] = assay: Antiproliferative activity against human UACC-62 cells assessed as growth inhibition incubated for 48 hrs by SRB method; type: functional
Procedure, shortened: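 NCI-60 five-dose screen at 0.01, 0.1, 1, 10 and 100 μM, triplicate wells per dose. Cells grown in RPMI 1640/5% FBS, preincubated 24 h, then exposed 48 h at 37 °C. TCA fixation, SRB stain, A515.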

HOP-92 = assay: Antiproliferative activity against human HOP-92 cells assessed as growth inhibition incubated for 48 hrs by SRB method; type: functional; procedure, shortened: as §2
SF-295 [14] = assay: Antiproliferative activity against human SF-295 cells assessed as growth inhibition incubated for 48 hrs by SRB method; type: functional; procedure, shortened: as §2
NCI-H522 = assay: Antiproliferative activity against human NCI-H522 cells assessed as growth inhibition incubated for 48 hrs by SRB method; type: functional; procedure, shortened: as §2
U-251 [15] = assay: Antiproliferative activity against human U-251 cells assessed as growth inhibition incubated for 48 hrs by SRB method; type: functional; procedure, shortened: as §2
Escherichia coli = assay: Antimicrobial activity against Escherichia coli ATCC 25922 by broth microdilution method
Candida albicans = assay: Antimicrobial activity against Candida albicans ATCC 10231 by broth microdilution method
Staphylococcus aureus [16] = assay: Antimicrobial activity against Staphylococcus aureus ATCC 29213 by broth microdilution method
Hs-578T = assay: Antiproliferative activity against human Hs-578T cells assessed as growth inhibition incubated for 48 hrs by SRB method
MDA-MB-231 = assay: Antiproliferative activity against human MDA-MB-231 cells assessed as growth inhibition incubated for 48 hrs by SRB method; conditions: MDA-MB-231, 48 h
Staphylococcus aureus [17] = assay: Antimicrobial activity against Staphylococcus aureus NCTC 8325 incubated for 45 mins; type: functional; conditions: NCTC 8325, 0.75 h

Work on O=C(Nc1ccc(Cl)cc1)Nc1ccc(Cl)c(Cl)c1 [TRICLOCARBAN] yielded an MIC (Staphylococcus aureus [1]) of 16 µg/mL (≈ 50.7 µM).
Compound O=C(NC(=S)Nc1ccc(-c2ccc(=O)[nH]n2)cc1)c1cccc(Cl)c1 has an inhibition of growth at 10 µM (HOP-62) of 94.6%, an inhibition of growth at 10 µM (U-251 [2]) of 96.1% and an inhibition of growth at 10 µM (SK-MEL-2) of 98%. For the same compound, the inhibition of growth at 10 µM (UACC-62 [3]) was 91%, the inhibition of growth at 10 µM (SF-295 [4]) was 93% and the inhibition of growth at 10 µM (SNB-19) was 91.2%. For the same compound, the GI50 (RXF 393) was 6.6 µM, the GI50 (SF-268) was 6.91 µM and the GI50 (UACC-257) was 5.59 µM. For the same compound, the GI50 (OVCAR-8) was 6.24 µM, the GI50 (SNB-75) was 3.92 µM and the Activity (A549 [5]) was “Active”. For the same compound, the “fold change (FC)” value [6] was 3, the “fold change (FC)” value [7] was 3 and the Activity (A549 [8]) was 90.86%. It also gave an Activity (A549 [9]) of 89.51%, an Activity (A549 [10]) of 89.87% and an Activity (A549 [11]) of 8.95%. For the same compound, the Activity (A549 [12]) was 0.19%, the GI50 (UACC-62 [13]) was 4.07 µM and the GI50 (HOP-92) was 3.18 µM. For the same compound, the GI50 (SF-295 [14]) was 7.23 µM, the GI50 (NCI-H522) was 4.55 µM and the GI50 (U-251 [15]) was 6.94 µM. For the same compound, the MIC (Escherichia coli) was over 1020 µg/mL, the MIC (Candida albicans) was 512 µg/mL (≈ 1330 µM) and the MIC (Staphylococcus aureus [16]) was 512 µg/mL (≈ 1330 µM). It also gave a GI50 (Hs-578T) of 5.8 µM and a GI50 (MDA-MB-231) of 6.83 µM.
In the case of CNC(=O)c1cc(Oc2ccc(NC(=O)Nc3ccc(Cl)c(C(F)(F)F)c3)cc2)ccn1 [SORAFENIB], the MIC (Staphylococcus aureus [17]) is reported as 3 µg/mL (≈ 6.45 µM), the MIC (Escherichia coli) is reported as 1 µg/mL (≈ 2.15 µM) and the MIC (Candida albicans) is reported as over 128 µg/mL. For the same compound, the MIC (Staphylococcus aureus [16]) was 4 µg/mL (≈ 8.61 µM).
